Measurements reported in paper PMC4437465 (Molecular microbiology, 2014).
Read-outs that look alike come from different tables or passages of the source.

Columns and labels:
[1] = target: T1, EUR_01830 (Agathobacter rectalis, UniProt A0ABF7PGY2); experiment: isothermal titration calorimetry; type: binding; settings: 20 mM HEPES, 100 mM NaCl pH 7.0, 25 °C; isotherm not fitted
T1 sequence (A0ABF7PGY2 24-422): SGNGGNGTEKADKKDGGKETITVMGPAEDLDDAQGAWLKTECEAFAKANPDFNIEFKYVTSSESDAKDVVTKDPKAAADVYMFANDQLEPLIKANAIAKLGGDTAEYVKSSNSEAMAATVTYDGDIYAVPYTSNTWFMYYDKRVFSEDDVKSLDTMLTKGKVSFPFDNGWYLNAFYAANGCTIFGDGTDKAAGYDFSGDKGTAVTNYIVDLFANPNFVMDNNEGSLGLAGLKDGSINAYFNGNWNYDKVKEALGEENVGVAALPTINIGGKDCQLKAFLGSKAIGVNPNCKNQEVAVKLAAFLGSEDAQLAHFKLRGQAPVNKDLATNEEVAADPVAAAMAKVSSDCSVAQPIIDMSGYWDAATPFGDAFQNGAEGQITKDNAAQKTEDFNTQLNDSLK

[2] = target: T1, EUR_01830; experiment: isothermal titration calorimetry; type: binding; settings: 20 mM HEPES, 100 mM NaCl pH 7.0, 25 °C
[3] = target: T2, EUR_01240 (Agathobacter rectalis, UniProt D6E1S8); experiment: isothermal titration calorimetry; type: binding; settings: read-out: EUR_01240 / Kd; 20 mM HEPES, 100 mM NaCl pH 7.0, 25 °C
T2 sequence (D6E1S8 23-427): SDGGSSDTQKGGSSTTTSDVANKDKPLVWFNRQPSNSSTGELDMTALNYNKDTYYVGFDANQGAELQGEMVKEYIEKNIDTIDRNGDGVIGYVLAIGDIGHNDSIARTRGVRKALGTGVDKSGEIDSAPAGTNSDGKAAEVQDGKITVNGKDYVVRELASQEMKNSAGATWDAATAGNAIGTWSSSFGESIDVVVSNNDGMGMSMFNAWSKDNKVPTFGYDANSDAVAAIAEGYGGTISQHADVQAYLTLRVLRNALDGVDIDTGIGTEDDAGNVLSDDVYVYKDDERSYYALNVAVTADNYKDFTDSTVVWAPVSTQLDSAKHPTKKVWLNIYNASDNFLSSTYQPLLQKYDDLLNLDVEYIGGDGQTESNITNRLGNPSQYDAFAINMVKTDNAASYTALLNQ
Procedure, shortened: (§1)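 Runs used a low-volume NanoITC at 25 °C. Protein (30–150 μM) was dialysed against 20 mM HEPES, 100 mM NaCl pH 7.0 and loaded in the sample cell, with water in the reference cell. Oligosaccharides (0.5–5 mM) were prepared in dialysis buffer and delivered as a small first injection plus 27 further injections. Stirring was at 350 rpm. Heat of reaction was recorded and fitted for Kd.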

[4] = target: T3, EUR_21100 (Agathobacter rectalis, UniProt A0ABF7PGZ5); experiment: thin layer chromatography of products; type: biochemical; settings: 25 mM HEPES pH 6.5, 150 mM NaCl, 37 °C
T3 sequence (A0ABF7PGZ5 45-1329): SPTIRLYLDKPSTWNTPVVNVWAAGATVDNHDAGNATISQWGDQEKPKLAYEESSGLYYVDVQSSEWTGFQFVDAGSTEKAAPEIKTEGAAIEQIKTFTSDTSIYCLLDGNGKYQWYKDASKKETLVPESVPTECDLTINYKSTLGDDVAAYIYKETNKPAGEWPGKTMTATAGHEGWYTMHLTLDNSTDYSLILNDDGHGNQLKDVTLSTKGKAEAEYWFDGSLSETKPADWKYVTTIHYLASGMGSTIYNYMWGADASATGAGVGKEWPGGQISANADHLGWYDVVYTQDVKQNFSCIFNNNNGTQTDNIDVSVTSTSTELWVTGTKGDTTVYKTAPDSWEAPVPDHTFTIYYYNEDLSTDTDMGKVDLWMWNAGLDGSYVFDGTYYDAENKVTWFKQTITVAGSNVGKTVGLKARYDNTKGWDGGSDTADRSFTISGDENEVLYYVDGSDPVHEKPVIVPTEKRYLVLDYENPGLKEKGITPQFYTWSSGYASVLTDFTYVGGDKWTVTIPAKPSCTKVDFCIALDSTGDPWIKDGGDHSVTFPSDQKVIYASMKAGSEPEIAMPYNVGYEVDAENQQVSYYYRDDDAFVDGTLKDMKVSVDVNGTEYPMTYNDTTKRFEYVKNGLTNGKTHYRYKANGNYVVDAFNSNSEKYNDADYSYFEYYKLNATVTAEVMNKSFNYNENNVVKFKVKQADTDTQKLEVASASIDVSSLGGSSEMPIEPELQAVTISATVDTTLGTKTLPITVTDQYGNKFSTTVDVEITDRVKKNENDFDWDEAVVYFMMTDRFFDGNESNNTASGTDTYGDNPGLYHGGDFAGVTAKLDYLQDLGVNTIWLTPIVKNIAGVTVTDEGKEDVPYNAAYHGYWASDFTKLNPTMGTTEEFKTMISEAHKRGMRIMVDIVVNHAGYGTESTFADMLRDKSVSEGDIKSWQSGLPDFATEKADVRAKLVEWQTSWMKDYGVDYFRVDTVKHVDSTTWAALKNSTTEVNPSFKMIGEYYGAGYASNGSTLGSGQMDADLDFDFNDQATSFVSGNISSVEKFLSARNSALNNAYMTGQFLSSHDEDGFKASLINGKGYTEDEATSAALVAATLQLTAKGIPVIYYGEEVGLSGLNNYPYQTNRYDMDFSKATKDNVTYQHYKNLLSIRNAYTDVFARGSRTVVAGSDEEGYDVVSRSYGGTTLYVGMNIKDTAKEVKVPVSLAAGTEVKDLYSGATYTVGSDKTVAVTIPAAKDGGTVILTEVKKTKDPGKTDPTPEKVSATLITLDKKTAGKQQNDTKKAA

[5] = target: EUR_31480; experiment: isothermal titration calorimetry; type: binding, Agathobacter rectalis; settings: read-out: EUR_31480 / Kd; 20 mM HEPES, 100 mM NaCl pH 7.0, 25 °C
Procedure, shortened: as §1

[6] = target: T1, EUR_01830; experiment: isothermal titration calorimetry; type: binding; settings: read-out: EUR_01830 / Kd; 20 mM HEPES, 100 mM NaCl pH 7.0, 25 °C
[7] = target: T4, EUR_21010 (Agathobacter rectalis, UniProt C4ZGN9); experiment: isothermal titration calorimetry; type: binding; settings: 20 mM HEPES, 100 mM NaCl pH 7.0, 25 °C
T4 sequence (C4ZGN9 26-464): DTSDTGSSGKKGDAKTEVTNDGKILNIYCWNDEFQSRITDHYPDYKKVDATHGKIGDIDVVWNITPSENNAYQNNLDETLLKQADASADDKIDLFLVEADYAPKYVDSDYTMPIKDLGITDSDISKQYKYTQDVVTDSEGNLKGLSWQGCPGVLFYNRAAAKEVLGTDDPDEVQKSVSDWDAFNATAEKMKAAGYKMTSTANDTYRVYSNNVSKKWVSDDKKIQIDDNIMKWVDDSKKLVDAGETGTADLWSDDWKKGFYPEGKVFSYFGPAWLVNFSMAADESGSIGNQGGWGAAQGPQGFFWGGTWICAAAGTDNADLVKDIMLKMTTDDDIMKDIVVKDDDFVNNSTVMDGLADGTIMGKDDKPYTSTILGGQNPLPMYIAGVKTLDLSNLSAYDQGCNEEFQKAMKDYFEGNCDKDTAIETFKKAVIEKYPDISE

OC[C@H]1O[C@H](OC[C@H]2O[C@H](O[C@H]3[C@H](O)[C@@H](O)[C@@H](O[C@H]4[C@H](O)[C@@H](O)[C@@H](OC[C@H]5O[C@H](O[C@H]6[C@H](O)[C@@H](O)[C@@H](O[C@H]7[C@H](O)[C@@H](O)C(O)O[C@@H]7CO)O[C@@H]6CO)[C@H](O)[C@@H](O)[C@@H]5O)O[C@@H]4CO)O[C@@H]3CO)[C@H](O)[C@@H](O)[C@@H]2O)[C@H](O)[C@@H](O)[C@@H]1O (stereo partly shown) [GMM]
isothermal titration calorimetry [1]: We obtained an isotherm with GMM, but these data could not be fit well enough

OC[C@H]1O[C@H](OC[C@H]2O[C@H](O[C@H]3[C@H](O)[C@@H](O)[C@@H](O[C@H]4[C@H](O)[C@@H](O)C(O)O[C@@H]4CO)O[C@@H]3CO)[C@H](O)[C@@H](O)[C@@H]2O)[C@H](O)[C@@H](O)[C@@H]1O (stereo partly shown) [GM]
Kd ([2]; read-out: EUR_01830 / Kd): 9.08 ± 0.618 µM

OC[C@H]1OC(O)[C@H](O)[C@@H](O)[C@H]1O (stereo partly shown) [Galactose]
Kd [3]: 0.415 ± 0.0202 µM

OC[C@H]1OC(O)[C@H](O)[C@@H](O)[C@@H]1O (stereo partly shown) [Glucose]
Kd [3]: 1.9 ± 0.46 µM

OC[C@H]1O[C@H](O[C@H]2[C@H](O)[C@@H](O)[C@@H](O[C@H]3[C@H](O)[C@@H](O)[C@@H](O[C@H]4[C@H](O)[C@@H](O)[C@@H](O[C@H]5[C@H](O)[C@@H](O)[C@@H](O[C@H]6[C@H](O)[C@@H](O)[C@@H](O[C@H]7[C@H](O)[C@@H](O)C(O)O[C@@H]7CO)O[C@@H]6CO)O[C@@H]5CO)O[C@@H]4CO)O[C@@H]3CO)O[C@@H]2CO)[C@H](O)[C@@H](O)[C@@H]1O (stereo partly shown) [Maltoheptaose]
Kd ([2]; read-out: EUR_01830 / Kd): 0.288 ± 0.0059 µM | thin layer chromatography of products [4]: can hydrolyze longer maltooligosaccharides such as maltohexaose and maltoheptaose

OC[C@H]1O[C@H](O[C@H]2[C@H](O)[C@@H](O)[C@@H](O[C@H]3[C@H](O)[C@@H](O)[C@@H](O[C@H]4[C@H](O)[C@@H](O)[C@@H](O[C@H]5[C@H](O)[C@@H](O)[C@@H](O[C@H]6[C@H](O)[C@@H](O)C(O)O[C@@H]6CO)O[C@@H]5CO)O[C@@H]4CO)O[C@@H]3CO)O[C@@H]2CO)[C@H](O)[C@@H](O)[C@@H]1O (stereo partly shown) [Maltohexaose]
Kd ([2]; read-out: EUR_01830 / Kd): 0.16 ± 0.006 µM

OC[C@H]1O[C@H](O[C@H]2[C@H](O)[C@@H](O)[C@@H](O[C@H]3[C@H](O)[C@@H](O)[C@@H](O[C@H]4[C@H](O)[C@@H](O)[C@@H](O[C@H]5[C@H](O)[C@@H](O)C(O)O[C@@H]5CO)O[C@@H]4CO)O[C@@H]3CO)O[C@@H]2CO)[C@H](O)[C@@H](O)[C@@H]1O (stereo partly shown) [Maltopentaose]
Kd ([2]; read-out: EUR_01830 / Kd): 0.194 ± 0.0348 µM

OC[C@H]1O[C@H](O[C@H]2[C@H](O)[C@@H](O)C(O)O[C@@H]2CO)[C@H](O)[C@@H](O)[C@@H]1O (stereo partly shown) [Maltose]
Kd [5]: 0.563 ± 0.0664 µM

OC[C@H]1O[C@H](O[C@H]2[C@H](O)[C@@H](O)[C@@H](O[C@H]3[C@H](O)[C@@H](O)[C@@H](O[C@H]4[C@H](O)[C@@H](O)C(O)O[C@@H]4CO)O[C@@H]3CO)O[C@@H]2CO)[C@H](O)[C@@H](O)[C@@H]1O (stereo partly shown) [Maltotetraose]
Kd ([2]; read-out: EUR_01830 / Kd): 0.112 ± 0.0198 µM | Kd [5]: 1.67 ± 0.199 µM

OC[C@H]1O[C@H](O[C@H]2[C@H](O)[C@@H](O)[C@@H](O[C@H]3[C@H](O)[C@@H](O)C(O)O[C@@H]3CO)O[C@@H]2CO)[C@H](O)[C@@H](O)[C@@H]1O (stereo partly shown) [Maltotriose]
Kd [5]: 0.355 ± 0.0004 µM | Kd [6]: 0.55 ± 0.014 µM

OC[C@H]1O[C@@H](O[C@H]2[C@H](O)[C@@H](O)C(O)O[C@@H]2CO)[C@H](O)[C@@H](O)[C@@H]1O (stereo partly shown) [cellobiose]
Kd [7]: 0.542 µM

OC[C@H]1O[C@@H](O[C@H]2[C@H](O)[C@@H](O)[C@H](O[C@H]3[C@H](O)[C@@H](O)[C@H](O[C@H]4[C@H](O)[C@@H](O)C(O)O[C@@H]4CO)O[C@@H]3CO)O[C@@H]2CO)[C@H](O)[C@@H](O)[C@@H]1O (stereo partly shown) [cellotetraose]
Kd [7]: 3.01 µM

OC[C@H]1O[C@@H]2O[C@H]3[C@H](O)[C@@H](O)[C@@H](O[C@H]4[C@H](O)[C@@H](O)[C@@H](O[C@H]5[C@H](O)[C@@H](O)[C@@H](O[C@H]6[C@H](O)[C@@H](O)[C@@H](O[C@H]7[C@H](O)[C@@H](O)[C@@H](O[C@H]1[C@H](O)[C@H]2O)O[C@@H]7CO)O[C@@H]6CO)O[C@@H]5CO)O[C@@H]4CO)O[C@@H]3CO [α-cyclodextrin]
Kd [2]: 39 900 ± 2 430 nM
